Measurements: ChEMBL document CHEMBL1155478, “Novel C-aryl glucoside SGLT2 inhibitors as potential antidiabetic agents: Pyridazinylmethylphenyl glucoside congeners” (Bioorg Med Chem Lett, 2010)

How the values were obtained:
[1] = molecular target: T1, Sodium/glucose cotransporter 2 (Homo sapiens, UniProt P31639); test: Inhibition of human SGLT2 expressed in CHO cells assessed as [14C]alpha-methyl-D-glucopyranoside uptake after 2 hrs by liquid scintillation counting; assay type: cell-based
T1 sequence (P31639 whole entry): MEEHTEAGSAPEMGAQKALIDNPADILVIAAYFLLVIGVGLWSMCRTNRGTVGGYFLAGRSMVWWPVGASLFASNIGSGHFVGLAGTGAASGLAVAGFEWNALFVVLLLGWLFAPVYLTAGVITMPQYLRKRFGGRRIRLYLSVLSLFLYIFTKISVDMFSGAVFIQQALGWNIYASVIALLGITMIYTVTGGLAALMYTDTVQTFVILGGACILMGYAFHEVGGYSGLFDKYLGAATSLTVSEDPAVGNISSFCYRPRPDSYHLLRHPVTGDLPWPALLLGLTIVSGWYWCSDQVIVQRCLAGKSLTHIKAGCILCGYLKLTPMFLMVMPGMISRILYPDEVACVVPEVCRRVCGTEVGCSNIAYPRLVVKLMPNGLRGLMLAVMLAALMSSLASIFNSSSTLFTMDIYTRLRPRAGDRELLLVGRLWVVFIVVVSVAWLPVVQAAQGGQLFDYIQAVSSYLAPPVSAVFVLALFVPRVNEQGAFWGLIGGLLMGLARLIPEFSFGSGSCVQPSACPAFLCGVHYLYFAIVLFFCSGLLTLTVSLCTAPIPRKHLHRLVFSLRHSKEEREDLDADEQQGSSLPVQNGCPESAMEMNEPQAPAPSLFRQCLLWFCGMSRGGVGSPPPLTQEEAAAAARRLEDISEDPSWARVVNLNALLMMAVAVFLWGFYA
Outline: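 CHO cells stably transfected with hSGLT2 (pcDNA3.1(+), G418-selected), seeded at 5 × 10⁴ cells/well and used 1 day later. Cells pre-incubated 10 min at 37 °C in Na⁺-free choline chloride buffer pH 7.4. Then incubated 2 h at 37 °C in NaCl uptake buffer with 1 mM unlabeled AMG plus ¹⁴C-AMG, with inhibitor or DMSO. Washed with 10 mM AMG buffer; radioactivity counted by liquid scintillation.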

[2] = Oral bioavailability in Sprague-Dawley rat at 5 mg/kg; assay type: ADME, organism-based; conditions: in vivo
Outline: (§1)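 Male SD rats given a single oral dose of 5 mg/kg. Plasma sampled to obtain Cmax, time to Cmax and elimination half-life after oral dosing. Oral bioavailability (F) determined.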

in vivo = conditions: Sprague-Dawley, rat, po, 5 mg/kg
[3] = Elimination half life in Sprague-Dawley rat at 5 mg/kg, po; assay type: ADME, organism-based; set-up: dose 5 mg/kg, route oral; conditions: in vivo, read-out: beta t1/2 (converted); outline: as §1
[4] = Cmax in Sprague-Dawley rat at 5 mg/kg, po after 0.33 hrs; assay type: ADME, organism-based; set-up: dose 5 mg/kg, route oral; conditions: in vivo; outline: as §1
Rattus norvegicus [5] = test: Increase of urinary glucose excretion in normal Sprague-Dawley rat at 10 mg/kg, po subsequently dosed orally with 50% aqueous glucose solution measured up to 24 hrs relative to control; assay type: functional, Urine
Rattus norvegicus [6] = test: Increase of urinary volume in normal Sprague-Dawley rat assessed […] at 10 mg/kg, po subsequently dosed orally with 50% aqueous glucose solution measured up to 24 hrs (RVB = 3.9 +/- 0.23 ml/200 mg body weight)
Rattus norvegicus [7] = test: Increase of urinary glucose excretion in normal Sprague-Dawley rat assessed per 200 g of body weight at 10 mg/kg, po subsequently dosed orally with 50% aqueous glucose solution measured up to 24 hrs (RVB = […] mg/200 g of body weight); assay type: functional, Urine
Rattus norvegicus [8] = test: Increase of urinary volume in normal Sprague-Dawley rat at 10 mg/kg, po subsequently dosed orally with 50% aqueous glucose solution measured up to 24 hrs relative to control; assay type: functional, Urine

Cc1nnc(Cc2cc([C@@H]3O[C@H](CO)[C@@H](O)[C@H](O)[C@H]3O)ccc2Cl)c2ccccc12
IC50 [1]: > 10000 nM

CC(C)Oc1ccc(Cc2cc([C@@H]3O[C@H](CO)[C@@H](O)[C@H](O)[C@H]3O)ccc2Cl)nn1
IC50 [1]: 110 nM

COc1cccc(-c2ccc(Cc3cc([C@@H]4O[C@H](CO)[C@@H](O)[C@H](O)[C@H]4O)ccc3Cl)nn2)c1
IC50 [1]: 351 nM

CCOc1ccc(Cc2cc([C@@H]3O[C@H](CO)[C@@H](O)[C@H](O)[C@H]3O)ccc2Cl)cc1 [DAPAGLIFLOZIN]
bioavailability [2]: 88.4% | Cmax at 0.67 h (in vivo): 2500 ng/mL | half-life [3]: 240 min

CSc1ccc(Cc2cc([C@@H]3O[C@H](CO)[C@@H](O)[C@H](O)[C@H]3O)ccc2Cl)nn1
bioavailability [2]: 26.1% | Cmax [4]: 310 ng/mL | fold change (FC) (Rattus norvegicus [5]): 180 | Activity (Rattus norvegicus [6]): 5.07 mL | Activity (Rattus norvegicus [7]): 344 mg | half-life [3]: 116 min | fold change (FC) (Rattus norvegicus [8]): 1.3
